# Test results as given in article PMC9817006 (Journal of psychopharmacology (Oxford, England), 2022).
# Columns and labels:
# Format in all cases: in vivo
# ICR mice = assay: Tail-flick test
# Method in brief: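 ICR mice (6/group) injected s.c. with test compound (0.001, 0.01, 0.1, 0.5 mg/kg) or saline; tail-flick latency tested at 5, 10, 15, 30, 60 and 120 min. Pre-treatment control latency 2–4 sec; 10 sec cutoff. %MPE = (test−control)/(10−control)×100.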
# [1] = test system: C57BL/6J mice; β2 and α6 WT and KO mice; assay: Formalin test
# [2] = test system: C57BL/6J mice; β2 WT and KO mice; assay: Locomotor activity
# Method in brief: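 Saline or test compound was given s.c. 15 min before mice entered photocell cages with two banks of eight beams. Beam interruptions were counted over 30 min. β2 WT and KO mice (8/group) received 0.5 mg/kg. For repeated dosing, mice (12/group) received saline or 0.01, 0.1, 0.5 or 1 mg/kg daily for 5 days, had 2 days without injection, and were challenged on day 8.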
# [3] = C57BL/6J mice, 0.5 mg/kg s.c., pretreatment 5, 15, 30, 60 min
# [4] = α6 WT and KO mice, 0.5 mg/kg s.c., 15 min pretreatment
# [5] = β2 WT mice, 0.5 mg/kg s.c., 15 min pretreatment
structure (smiles),measurement,setting,value
"Ic1cncc(OC[C@@H]2CCN2)c1 [5IA, 5-Iodo-A-85380]","Antinociceptive response, tail-flick test","ICR mice; 0.001 mg/kg s.c., 5 min after injection",2 ± 2 % MPE
same,"Antinociceptive response, tail-flick test","ICR mice; 0.001 mg/kg s.c., 10 min after injection",3 ± 1 % MPE
same,"Antinociceptive response, tail-flick test","ICR mice; 0.001 mg/kg s.c., 15 min after injection",3 ± 2 % MPE
same,"Antinociceptive response, tail-flick test","ICR mice; 0.001 mg/kg s.c., 30 min after injection",0 ± 0 % MPE
same,"Antinociceptive response, tail-flick test","ICR mice; 0.001 mg/kg s.c., 60 min after injection",1 ± 1 % MPE
same,"Antinociceptive response, tail-flick test","ICR mice; 0.001 mg/kg s.c., 120 min after injection",4 ± 2 % MPE
same,"Antinociceptive response, tail-flick test","ICR mice; 0.01 mg/kg s.c., 5 min after injection",1 ± 1 % MPE
same,"Antinociceptive response, tail-flick test","ICR mice; 0.01 mg/kg s.c., 10 min after injection",2 ± 1 % MPE
same,"Antinociceptive response, tail-flick test","ICR mice; 0.01 mg/kg s.c., 15 min after injection",2 ± 1 % MPE
same,"Antinociceptive response, tail-flick test","ICR mice; 0.01 mg/kg s.c., 30 min after injection",2 ± 2 % MPE
same,"Antinociceptive response, tail-flick test","ICR mice; 0.01 mg/kg s.c., 60 min after injection",1 ± 1 % MPE
same,"Antinociceptive response, tail-flick test","ICR mice; 0.01 mg/kg s.c., 120 min after injection",1 ± 1 % MPE
same,"Antinociceptive response, tail-flick test","ICR mice; 0.1 mg/kg s.c., 5 min after injection",0 ± 0 % MPE
same,"Antinociceptive response, tail-flick test","ICR mice; 0.1 mg/kg s.c., 10 min after injection",3 ± 1 % MPE
same,"Antinociceptive response, tail-flick test","ICR mice; 0.1 mg/kg s.c., 15 min after injection",3 ± 1 % MPE
same,"Antinociceptive response, tail-flick test","ICR mice; 0.1 mg/kg s.c., 30 min after injection",6 ± 4 % MPE
same,"Antinociceptive response, tail-flick test","ICR mice; 0.1 mg/kg s.c., 60 min after injection",3 ± 2 % MPE
same,"Antinociceptive response, tail-flick test","ICR mice; 0.1 mg/kg s.c., 120 min after injection",5 ± 2 % MPE
same,"Antinociceptive response, tail-flick test","ICR mice; 0.5 mg/kg s.c., 5 min after injection",10 ± 4 % MPE
same,"Antinociceptive response, tail-flick test","ICR mice; 0.5 mg/kg s.c., 10 min after injection",4 ± 3 % MPE
same,"Antinociceptive response, tail-flick test","ICR mice; 0.5 mg/kg s.c., 15 min after injection",11 ± 4 % MPE
same,"Antinociceptive response, tail-flick test","ICR mice; 0.5 mg/kg s.c., 30 min after injection",7 ± 4 % MPE
same,"Antinociceptive response, tail-flick test","ICR mice; 0.5 mg/kg s.c., 60 min after injection",6 ± 3 % MPE
same,"Antinociceptive response, tail-flick test","ICR mice; 0.5 mg/kg s.c., 120 min after injection",7 ± 3 % MPE
same,"Effect on acute thermal antinociception, tail-flick test (in words)","ICR mice; 0.001-0.5 mg/kg s.c., 5-120 min, Dunnett's post hoc",no significant effects of dose at any of the observed time points
same,"Paw licking, formalin test phase I, time course (in words)",[1]; [3],"significant effects of 5IA treatment at 5, 15, 30, and 60 min in phase I"
same,"Paw licking, formalin test phase II, time course (in words)",[1]; [3],significant differences observed at only 5 and 15 minutes
same,"Paw licking, formalin test, dose-response (in words)","[1]; C57BL/6J mice, 0.01, 0.1, 0.5 mg/kg s.c., 15 min pretreatment, vs vehicle",significant attenuation of paw licking responses at 0.1 and 0.5 mg/kg
same,"Paw licking, formalin test phase I (in words)",[1]; [4],completely blocked the paw licking behavior in both α6 WT and KO mice in phase I
same,"Paw licking, formalin test phase II (in words)",[1]; [4],only partially inhibited it in phase II
same,"Paw licking, formalin test phase I (in words)",[1]; [5],significantly attenuated paw licking time in phase I
same,"Paw licking, formalin test phase II (in words)",[1]; [5],partially decreased paw licking time in phase II
same,"Locomotion after repeated injection, low dose (in words)","[2]; C57BL/6J mice, 0.01 mg/kg s.c. for 5 days, vs vehicle",stimulant effects on locomotion at days 3 and 5
same,"Locomotion after repeated injection, higher doses (in words)","[2]; C57BL/6J mice, 0.5 and 1 mg/kg s.c. for 5 days, days 1 and 2, vs vehicle",depressive effects at higher doses (0.5 and 1 mg/kg)
same,Tolerance to locomotor depressant effects (in words),"[2]; C57BL/6J mice, repeated injection of higher doses",Tolerance to the depressant effects of higher doses of 5IA developed progressively after day 2
same,Attenuation of locomotion in β2 WT vs KO mice (in words),"[2]; β2 WT and KO mice, 0.5 mg/kg s.c.",this effect was only observed in β2 WT mice and not in β2 KO mice
